Like-named read-outs stand apart in the source and are kept apart here.
How the values were obtained:
[1] = system: thrombin generation in protein C-deficient human plasma; assay: Thrombin generation assay; format: biochemical; conditions: absence or presence of rhs-TM
Summary of the method: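 Lyophilised protein C-deficient human plasma was spiked with increasing test compound concentrations or vehicle, with or without rhs-TM (final 10 nmol L−1). Thrombin generation was triggered with TF 1.67 pmol L−1 and phospholipid 1.33 μmol L−1 (final), incubated 5 min at 37 °C, and started with FluCa (HEPES, CaCl2, fluorogenic substrate). Fluorescence was calibrated per sample; Cmax and ETP were derived; n = 3.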

[2] = system: tissue factor-induced thrombin generation in normal human platelet-poor plasma; assay: Thrombin generation assay; format: biochemical; conditions: for maximal increase in Cmax over baseline / maximal increase in ETP over baseline: absence of rhs-TM, lower concentration range, not significant; for Cmax increase vs. control / ETP increase vs. control: presence of rhs-TM 10 nmol L^−1; for IC50: normal human PPP
Summary of the method: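 Citrated blood (3.12%, 1/10 vol) came from unmedicated healthy donors; PPP was prepared at 1000× g for 20 min at room temperature. Individual-donor PPP was spiked with increasing test compound concentrations (3–948 or 3–1090 nmol L−1) or vehicle, with or without rhs-TM (final 10 nmol L−1). TF was 1.67 pmol L−1 and phospholipid 1.33 μmol L−1 (final). After 5 min at 37 °C, FluCa was added. Calibrated thrombogram gave Cmax and ETP; n = 8–12.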

[3] = system: prothrombin fragment 1+2 generation in protein C-deficient human plasma; assay: Prothrombin fragment 1+2; format: biochemical; conditions: presence of TM
Summary of the method: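 Protein C-deficient human plasma was spiked with test compound (increasing concentrations) or vehicle plus rhs-TM (final 10 nmol L−1), then defibrinated with PefablocFG (final 6 mg mL−1). The CAT-type TF/phospholipid trigger was used, started with Fluo-buffer (HEPES, CaCl2, 5% DMSO, no substrate) and stopped after 12 min with PPACK (final 10 μmol L−1). Samples went into EDTA (final 100 mmol L−1) at 4 °C and were stored at −20 °C. F1+2 was measured by ELISA.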

[4] = system: prothrombin fragment 1+2 generation in normal human platelet-poor plasma; assay: Prothrombin fragment 1+2; format: biochemical; conditions: for F1+2 increase: same concentration range as by the CAT method (melagatran 119–474, dabigatran 136–545 nmol L^−1); for IC50: read-out: F1+2 generation IC50, normal human PPP
[5] = system: activated partial thromboplastin time; assay: Activated partial thromboplastin time; format: in vivo; conditions: rat, 15 minutes after drug, 10 minutes after TF
Summary of the method: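 Male Wistar rats (227–273 g) were fasted overnight and anaesthetised with i.p. pentobarbital-Na (80–100 mg kg−1). Test compound in 0.9% NaCl (0.001–0.3 mg kg−1) or vehicle (1 mL kg−1) was given i.v., then 5 min later recombinant TF (8 mg kg−1) or vehicle (sham) was given as a slow i.v. bolus. Citrated aortic blood was drawn 10 min after TF. APTT was measured on PPP by ball coagulometer, as fold over baseline; n = 10.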

plasma fibrinogen = assay: Tissue factor-induced hypercoagulability in rats: fibrinogen levels; format: in vivo; conditions: rat
thrombin bound to TM = conditions: cited from earlier work
[6] = system: thrombin–antithrombin (TAT) complex; assay: Tissue factor-induced hypercoagulability in rats: plasma TAT levels; format: in vivo; conditions: rat; for effect on TF-induced increase in TAT levels: 0.3 mg kg^−1 i.v., 10 minutes after TF 8 mg kg^−1
[7] = Plasma concentrations of rivaroxaban and melagatran in rats; format: in vivo; conditions: rat, 15 minutes after drug, 10 minutes after TF
platelet count = assay: Tissue factor-induced hypercoagulability in rats: platelet count; format: in vivo; conditions: rat
prothrombin time = assay: Prothrombin time; format: in vivo; conditions: rat; for PT prolongation: 15 minutes after drug, 10 minutes after TF
Summary of the method: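 Rats (male Wistar, 227–273 g) were fasted overnight and anaesthetised with i.p. pentobarbital-Na (80–100 mg kg−1). Test compound in PEG:H2O:glycerol (996:100:60 g), 0.001–0.3 mg kg−1, or vehicle (1 mL kg−1) was given i.v. After 5 min, TF (8 mg kg−1) or vehicle (sham) was given as a slow i.v. bolus. Citrated aortic blood was taken 10 min later. PT on PPP by ball coagulometer, expressed as fold over baseline; n = 10.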

[8] = system: mortality of treated animals; conditions: TF-induced hypercoagulation; cited from earlier work
[9] = read-out: Cmax IC50, peak thrombin generation, +TM (rhs-TM 10 nmol L^−1)
[10] = read-out: Cmax IC50, peak thrombin generation, −TM (absence of rhs-TM)
[11] = read-out: ETP IC50, endogenous thrombin potential, +TM (rhs-TM 10 nmol L^−1)
[12] = read-out: ETP IC50, endogenous thrombin potential, −TM (absence of rhs-TM)
[13] = presence of rhs-TM 10 nmol L^−1
[14] = melagatran at 119–474 nmol L^−1
[15] = whole dose range tested (0.001–0.3 mg kg^−1 i.v.)

SMILES	increase in ETP or Cmax [1]	maximal increase in Cmax over baseline [2] [%]	maximal increase in ETP over baseline [2] [%]	IC50 [2, 9] [nM]	IC50 [2, 10] [nM]	IC50 [2, 11] [nM]	IC50 [2, 12] [nM]	generation of F1+2 [3]	F1+2 increase [4, 13]	IC50 ([4]; absence of rhs-TM) [nM]	increase in the affinity of the thrombin inhibitor for the thrombin bound to TM (thrombin bound to TM)	effect on TF-induced increase in TAT levels [6]	also measured
[H]/N=C(/N)c1ccc(NCc2nc3cc(C(=O)N(CCC(=O)O)c4ccccn4)ccc3n2C)cc1 [Dabigatran]	No increase	11	5	> 1090	976 ± 71	> 1090	722 ± 44	concentration-dependently inhibited	1.6–1.9 fold	387 ± 63			Cmax increase vs. control ([2]; dabigatran at 68–545 nmol L^−1): 2.0–3.3 fold; ETP increase vs. control ([2]; dabigatran at 136–545 nmol L^−1): 2.2–2.6 fold
N=C(N)c1ccc(CNC(=O)[C@@H]2CCN2C(=O)[C@H](NCC(=O)O)C2CCCCC2)cc1 [Melagatran]	No increase	8	6	> 950	940 ± 79	> 950	732 ± 43	concentration-dependently inhibited	1.8–2.0 fold	368 ± 40	twofold increase	reduced	APTT prolongation ([5]; 0.001 mg kg^−1 i.v.): 1.26 ± 0.05 x-fold over baseline; APTT prolongation ([5]; 0.003 mg kg^−1 i.v.): 1.34 ± 0.05 x-fold over baseline; APTT prolongation ([5]; 0.01 mg kg^−1 i.v.): 1.68 ± 0.03 x-fold over baseline; APTT prolongation ([5]; 0.03 mg kg^−1 i.v.): 2.17 ± 0.23 x-fold over baseline; APTT prolongation ([5]; 0.1 mg kg^−1 i.v.): 2.08 ± 0.18 x-fold over baseline; APTT prolongation ([5]; 0.3 mg kg^−1 i.v.): 3.11 ± 0.27 x-fold over baseline; fibrinogen levels (plasma fibrinogen; 0.03 mg kg^−1 i.v., TF control 2.34 ± 0.08 g L^−1, P < 0.001): 1.41 ± 0.20 g/L; TAT increase vs. TF control ([6]; 0.01 mg kg^−1 i.v., P < 0.01): 1.6 fold; Cmax increase vs. control [2, 14]: 2.2–2.7 fold; ETP increase vs. control [2, 14]: 1.9–2.2 fold; Plasma concentration ([7]; 0.01 mg kg^−1 i.v.): 19.2 ± 0.9 ng/mL; Plasma concentration ([7]; 0.3 mg kg^−1 i.v.): 524.7 ± 26.1 ng/mL; platelet count (platelet count; 0.01 mg kg^−1 i.v., TF control 644 × 10^3 μL^−1): 559000 µL⁻¹
O=C(NC[C@H]1CN(c2ccc(N3CCOCC3=O)cc2)C(=O)O1)c1ccc(Cl)s1 [Rivaroxaban]				44 ± 6	66 ± 5	57 ± 8	697 ± 106	concentration-dependently inhibited		12 ± 7		complete inhibition	fibrinogen concentration (plasma fibrinogen; [15]): not affected; IC50 [4, 13]: 14 ± 7 nM; PT prolongation (prothrombin time; 0.001 mg kg^−1 i.v.): 1.00 ± 0.04 x-fold over baseline; PT prolongation (prothrombin time; 0.003 mg kg^−1 i.v.): 1.02 ± 0.02 x-fold over baseline; PT prolongation (prothrombin time; 0.01 mg kg^−1 i.v.): 0.96 ± 0.02 x-fold over baseline; PT prolongation (prothrombin time; 0.03 mg kg^−1 i.v.): 1.03 ± 0.02 x-fold over baseline; PT prolongation (prothrombin time; 0.1 mg kg^−1 i.v.): 1.26 ± 0.06 x-fold over baseline; PT prolongation (prothrombin time; 0.3 mg kg^−1 i.v.): 1.92 ± 0.05 x-fold over baseline; prolongation of PT over the dose range (prothrombin time; dose range 0.001–0.3 mg kg^−1 i.v.): 1.0–1.9 fold over baseline; platelet count (platelet count; [15]): not affected
N=C(N)NCCCNC(=O)[C@@H]1CCCCN1C(=O)[C@@H](CC1CCCCC1)NCC(=O)O [inogatran]											twofold increase		
CCOC(=O)CN[C@@H](C(=O)N1CC[C@H]1C(=O)NCc1ccc(/C(N)=N\O)cc1)C1CCCCC1 [ximelagatran]													mortality rate, dose-dependent [8]: up to 67%; mortality rate, time-dependent [8]: ≤ 88%

— paper PMC4285304 (Journal of Thrombosis and Haemostasis, 2014)
